The values below come from ChEMBL document CHEMBL1268915, “Optimization of a series of dipeptides with a P3 threonine residue as non-covalent inhibitors of the chymotrypsin-like activity of the human 20S proteasome” (Bioorg Med Chem Lett, 2010).

The source made the active and inactive calls. The rule behind the calls is not given here.

Data set [1] in a line: Inhibition of chymotrypsin-like activity of human 20s proteasome beta2 subunit in human erythrocyte assessed as hydrolysis of Ac-WLA-AMC fluorogenic substrate.
Data set [2] deals with Tissue-type plasminogen activator (Homo sapiens) (UniProt P00750). Briefly: Inhibition of tissue plasminogen activator at 100 uM.
Data set [3] is described as follows: Inhibition of chymotrypsin-like activity of human 20s proteasome beta-1 subunit in human erythrocyte assessed as hydrolysis of Ac-WLA-AMC fluorogenic substrate.
The species entered for data set [4] is Homo sapiens. Briefly: Inhibition of human chymotrypsin at 100 uM.
The target in data set [5] is Prothrombin (Homo sapiens) (UniProt P00734). The experiment in a line: Inhibition of human thrombin at 100 uM.
Data set [6] addresses Cathepsin B (Homo sapiens) (UniProt P07858). Briefly: Inhibition of human cathepsin B at 100uM.
The species entered for data set [7] is Homo sapiens. The experiment in a line: Inhibition of human elastase at 100 uM.
Data set [8] in a line: Cytotoxicity against human Calu6 cells assessed as cellular ATP level after 72 hrs by luminescence-based ATPlite assay. In kind it is cell-based, Calu-6. The note with it: read-out: LC50. In outline:
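Calu6 cells, 2000 per well, incubated with compound for 72 h. Viability read as cellular ATP by luminescence (ATPlite). Values are means of at least three independent experiments.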

The target in data set [9] is Procathepsin L (Homo sapiens) (UniProt P07711). The experiment in a line: Inhibition of human cathepsin L at 100uM.
For data set [10], the target named is Plasminogen (Homo sapiens) (UniProt P00747). Briefly: Inhibition of human plasmin at 100 uM.
The nature of data set [11]: Inhibition of chymotrypsin-like activity of human 20s proteasome beta5 subunit in human erythrocyte assessed as hydrolysis of Ac-WLA-AMC fluorogenic substrate.
Data set [12] deals with Trypsin (Homo sapiens) (UniProt P07477+P07478+P35030). Briefly: Inhibition of human trypsin at 100 uM. In kind it is protein assay.
Data set [13] has as its system HEK293. The experiment in a line: (§1) Inhibition of TNF-alpha-induced NF-kappaB activation in human HEK293 cells after 3 hrs by luciferase reporter gene assay. In kind it is cell-based. Also noted: concentration or dose not given beside the values. The note with it: dose or concentration not given here. In outline: (§2)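 NF-κB-luciferase reporter in HEK293 cells (10,000 per well). Cells were pre-incubated with compound for 1 h, then stimulated with 10 ng/ml TNF-α for 3 h with compound still present. IC50 and percentage inhibition were reported as means of at least three independent experiments.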

Data set [14] in a line: as §1. The class given is cell-based. The note with it: HEK293, 3 h. In outline: as §2
Data set [15] has as its target T1, Calpain-1 catalytic subunit (Homo sapiens) (UniProt P07384).
T1 sequence (whole entry): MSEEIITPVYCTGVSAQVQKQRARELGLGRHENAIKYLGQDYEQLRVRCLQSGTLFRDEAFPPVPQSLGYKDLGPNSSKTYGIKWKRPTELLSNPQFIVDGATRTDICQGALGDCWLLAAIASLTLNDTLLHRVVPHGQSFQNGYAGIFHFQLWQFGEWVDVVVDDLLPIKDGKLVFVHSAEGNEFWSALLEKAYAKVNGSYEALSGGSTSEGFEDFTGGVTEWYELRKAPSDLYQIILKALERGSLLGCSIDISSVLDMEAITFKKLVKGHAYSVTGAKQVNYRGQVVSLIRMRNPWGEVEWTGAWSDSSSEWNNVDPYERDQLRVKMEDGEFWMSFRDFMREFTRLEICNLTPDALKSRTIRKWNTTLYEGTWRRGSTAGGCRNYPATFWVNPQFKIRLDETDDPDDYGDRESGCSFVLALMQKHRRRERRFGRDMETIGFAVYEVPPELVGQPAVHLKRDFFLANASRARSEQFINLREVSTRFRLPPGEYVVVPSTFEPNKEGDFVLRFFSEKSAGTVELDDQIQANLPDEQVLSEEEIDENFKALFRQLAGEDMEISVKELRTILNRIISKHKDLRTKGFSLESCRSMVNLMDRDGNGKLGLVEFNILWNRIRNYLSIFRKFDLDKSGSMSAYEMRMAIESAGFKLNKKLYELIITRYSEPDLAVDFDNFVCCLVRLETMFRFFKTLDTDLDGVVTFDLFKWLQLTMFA
Briefly: Inhibition of human calpain 1 at 100 uM.

In data set [16] the target is T2, Coagulation factor XII (Homo sapiens) (UniProt P00748).
T2 sequence (whole entry): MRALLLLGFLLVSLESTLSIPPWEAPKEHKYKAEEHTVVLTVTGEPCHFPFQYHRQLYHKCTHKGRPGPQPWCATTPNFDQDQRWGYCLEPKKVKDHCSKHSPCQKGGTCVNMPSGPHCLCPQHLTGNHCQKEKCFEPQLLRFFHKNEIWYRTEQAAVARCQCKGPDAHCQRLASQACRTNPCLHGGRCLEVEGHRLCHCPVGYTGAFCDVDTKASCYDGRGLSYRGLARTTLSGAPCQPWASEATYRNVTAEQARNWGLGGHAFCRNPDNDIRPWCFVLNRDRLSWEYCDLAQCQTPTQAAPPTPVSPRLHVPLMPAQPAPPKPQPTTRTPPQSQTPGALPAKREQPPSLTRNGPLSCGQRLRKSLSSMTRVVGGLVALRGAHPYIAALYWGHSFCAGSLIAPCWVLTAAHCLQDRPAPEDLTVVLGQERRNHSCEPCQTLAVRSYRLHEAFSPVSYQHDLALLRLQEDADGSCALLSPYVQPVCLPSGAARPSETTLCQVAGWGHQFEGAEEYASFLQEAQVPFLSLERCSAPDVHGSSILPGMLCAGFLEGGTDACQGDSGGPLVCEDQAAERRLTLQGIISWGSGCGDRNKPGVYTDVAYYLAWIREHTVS
The experiment in a line: Inhibition of human coagulation factor beta 12a at 100 uM.

Sequence of Tissue-type plasminogen activator (Homo sapiens) (P00750 36-562 limits assumed): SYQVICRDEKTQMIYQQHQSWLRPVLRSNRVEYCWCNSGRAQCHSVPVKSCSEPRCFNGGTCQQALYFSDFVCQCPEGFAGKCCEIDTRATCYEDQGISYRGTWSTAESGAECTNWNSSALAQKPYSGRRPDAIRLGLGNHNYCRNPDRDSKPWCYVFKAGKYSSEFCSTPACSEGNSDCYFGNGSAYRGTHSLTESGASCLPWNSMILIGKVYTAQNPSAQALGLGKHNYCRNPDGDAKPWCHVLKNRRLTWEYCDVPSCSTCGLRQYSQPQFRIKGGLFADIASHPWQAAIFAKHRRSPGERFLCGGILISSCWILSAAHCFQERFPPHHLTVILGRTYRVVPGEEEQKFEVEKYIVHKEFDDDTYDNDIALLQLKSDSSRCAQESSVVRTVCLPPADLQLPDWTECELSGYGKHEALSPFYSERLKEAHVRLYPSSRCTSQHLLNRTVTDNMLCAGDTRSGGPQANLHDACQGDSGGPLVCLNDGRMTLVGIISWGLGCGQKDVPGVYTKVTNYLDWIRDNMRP
Sequence of Procathepsin L (Homo sapiens) (P07711 114-333 limits assumed): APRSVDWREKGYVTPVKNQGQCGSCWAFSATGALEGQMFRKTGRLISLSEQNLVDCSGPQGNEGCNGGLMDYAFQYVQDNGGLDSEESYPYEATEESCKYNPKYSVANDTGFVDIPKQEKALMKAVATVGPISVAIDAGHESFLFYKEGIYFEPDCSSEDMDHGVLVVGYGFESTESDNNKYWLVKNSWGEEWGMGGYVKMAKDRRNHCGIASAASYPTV
Sequence of Plasminogen (Homo sapiens) (P00747 97-580 limits assumed): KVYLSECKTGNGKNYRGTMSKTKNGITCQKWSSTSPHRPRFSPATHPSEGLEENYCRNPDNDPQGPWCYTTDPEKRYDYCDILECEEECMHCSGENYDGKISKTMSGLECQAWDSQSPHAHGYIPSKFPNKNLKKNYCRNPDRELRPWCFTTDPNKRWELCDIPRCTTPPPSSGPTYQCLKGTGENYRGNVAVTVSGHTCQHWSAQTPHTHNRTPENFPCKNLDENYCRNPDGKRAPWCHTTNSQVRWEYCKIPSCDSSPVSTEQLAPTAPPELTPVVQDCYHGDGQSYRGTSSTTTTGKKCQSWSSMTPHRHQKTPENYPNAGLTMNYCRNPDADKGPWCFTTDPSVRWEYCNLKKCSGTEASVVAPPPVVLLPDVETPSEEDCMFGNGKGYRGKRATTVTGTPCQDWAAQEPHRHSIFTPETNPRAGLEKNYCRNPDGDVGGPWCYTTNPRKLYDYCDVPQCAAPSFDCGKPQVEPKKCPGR
Sequence of Plasminogen (Homo sapiens) (P00747 581-810 limits assumed): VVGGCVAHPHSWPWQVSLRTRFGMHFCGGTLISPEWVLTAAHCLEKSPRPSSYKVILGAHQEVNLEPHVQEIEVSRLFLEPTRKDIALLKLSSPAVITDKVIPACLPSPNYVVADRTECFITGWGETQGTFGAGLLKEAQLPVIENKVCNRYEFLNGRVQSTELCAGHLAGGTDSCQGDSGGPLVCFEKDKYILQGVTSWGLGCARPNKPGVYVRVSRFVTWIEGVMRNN

`Cc1ccc(CNC(=O)[C@H](CCc2ccccc2)NC(=O)[C@@H](NC(=O)c2ccc(OCc3ccccc3)cc2)[C@@H](C)O)cc1`: the IC50 in data set [1] is more than 20000 nM; in data set [3], more than 20000 nM; in data set [11] it was 20 nM; in data set [14], 120 nM. Also, the inhibition result in [2], in [4], in data set [5], in data set [6], in data set [7] and in data set [9] was “Active” in each case. For the same molecule, the inhibition result in [10], in data set [12], in data set [15] and in data set [16] was “Active” each time. Also, in data set [8], the CC50 at 72 h amounted to 380 nM. In addition, in data set [13], the inhibition came to 81%.
Turning to `Cc1ccc(CNC(=O)[C@H](CCc2ccccc2)NC(=O)[C@@H](NC(=O)C(=O)c2c[nH]c3ccccc23)[C@@H](C)O)cc1`, the IC50 in data set [1] was more than 20000 nM; in data set [3], more than 20000 nM; in [11], 7.3 nM; in [14] it was 90 nM. Moreover, the inhibition entry in data set [2], in data set [4], in data set [5], in data set [6], in [7] and in data set [9] was “Active” throughout. In addition, the inhibition result in data set [10], in [12], in data set [15] and in data set [16] was “Active” each time. The CC50 at 72 h in [8] amounted to 136 nM. In data set [13], this molecule displayed an inhibition of 100%.
Regarding `Cc1ccc(CNC(=O)[C@H](CCc2ccccc2)NC(=O)[C@@H](NC(=O)CCc2ccccc2C)[C@@H](C)O)cc1`, the IC50 in data set [1] is more than 20000 nM; in [3] it was more than 20000 nM; in data set [11], 120 nM; in [14] it was 690 nM. Further, the inhibition result in [2], in data set [4], in data set [5], in data set [6], in [7] and in data set [9] was “Active” each time. The inhibition entry in [10], in data set [12], in data set [15] and in data set [16] was “Active” each time. In [8], the CC50 at 72 h came to 2300 nM. Besides, the inhibition in data set [13] came out at 80%.
In the case of `COc1ccc2c(c1)C(CC(=O)N[C@H](C(=O)N[C@@H](CCc1ccccc1)C(=O)NCc1ccc(C)cc1)[C@@H](C)O)CC2=O` (stereo partly drawn), the IC50 was more than 20000 nM in [1], more than 20000 nM in [3], 25 nM in data set [11] and 320 nM in data set [14]. Also, the inhibition result in data set [2], in data set [4], in data set [5], in [6], in data set [7] and in [9] was “Active” each time. Further, the inhibition result in data set [10], in data set [12], in data set [15] and in [16] was “Active” throughout. The CC50 at 72 h in data set [8] came out at 1200 nM. For the same molecule, the inhibition in [13] was 89%.
`Cc1ccc(CNC(=O)[C@H](CCc2ccccc2)NC(=O)[C@@H](NC(=O)Cc2cccc(Oc3ccccc3)c2)[C@@H](C)O)cc1`: the IC50 in data set [1] was more than 20000 nM; in data set [3] it was more than 20000 nM; in data set [11], 450 nM; in [14] it was 24000 nM. The inhibition result in data set [2], in data set [4], in data set [5], in data set [6], in data set [7] and in data set [9] was “Active” throughout. Besides, the inhibition result in data set [10], in data set [12], in data set [15] and in [16] was “Active” in each case. For the same molecule, in data set [8], the CC50 at 72 h turned out to be 15000 nM. The molecule further yielded an inhibition in [13] of 30%.
Turning to `C[C@@H](O)[C@H](NC(=O)c1ccc(OCc2ccccc2)cc1)C(=O)N[C@@H](CCc1ccccc1)C(=O)NCc1ccccc1`, the IC50 is more than 20000 nM in data set [1], more than 20000 nM in data set [3], 68 nM in [11] and 710 nM in data set [14]. The inhibition result in data set [2], in data set [4], in data set [5], in [6], in [7] and in data set [9] was “Active” each time. The inhibition result in data set [10], in [12], in data set [15] and in data set [16] was “Active” throughout. Also, in [8], the CC50 at 72 h was determined as 1400 nM. Also, in data set [13], the inhibition came to 68%.
For the molecule `C[C@@H](O)[C@H](NC(=O)c1ccc(OCc2ccccc2)cc1)C(=O)N[C@@H](CCc1ccccc1)C(=O)NCc1ccccc1Cl`, the IC50 in data set [1] is more than 20000 nM; in data set [3], more than 20000 nM; in [11], 13 nM; in [14], 29 nM. The inhibition result in data set [2], in data set [4], in data set [5], in [6], in [7] and in [9] was “Active” in each case. In addition, the inhibition entry in data set [10], in data set [12], in data set [15] and in [16] was “Active” each time. Moreover, the CC50 at 72 h in data set [8] is 290 nM. In data set [13], the inhibition was determined as 87%.
For `C[C@@H](O)[C@H](NC(=O)c1ccc(OCc2ccccc2)cc1)C(=O)N[C@@H](CCc1ccccc1)C(=O)N(C)Cc1ccccc1`, the IC50 in data set [1] is more than 20000 nM; in [3], more than 20000 nM; in [11] it was 9100 nM; in data set [14] it was 4400 nM. Also, the inhibition entry in data set [2], in [4], in data set [5], in data set [6], in data set [7] and in data set [9] was “Active” each time. Further, the inhibition entry in data set [10], in data set [12], in data set [15] and in [16] was “Active” in each case. Besides, the CC50 at 72 h in data set [8] is 6600 nM. Also, the inhibition in data set [13] stood at 86%.
